Reference: ChEMBL document CHEMBL1144782, “Isoindolo[2,1-a]quinoxaline derivatives, novel potent antitumor agents with dual inhibition of tubulin polymerization and topoisomerase I” (2008)
Calls of active or inactive are those of the source. No cut-off for these calls is given here.

Columns and labels:
Jurkat [1] = assay: Cell cycle arrest in human Jurkat cells assessed as accumulation at G2/M phase at 62.5 nM after 24 hrs by flow cytometry; type: functional
Procedure, shortened: (§1)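 Exponentially growing Jurkat cells (5 × 105) were exposed to compound for 24 h. Cells were then fixed in ice-cold 70% ethanol, lysed with RNase A-containing buffer and stained with propidium iodide. DNA-content histograms from flow cytometry gave G1, S and G2/M fractions.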

Jurkat [2] = assay: Cell cycle arrest in human Jurkat cells assessed as accumulation at S phase at 125 nM after 24 hrs by flow cytometry; type: functional; procedure, shortened: as §1
Jurkat [3] = assay: Cell cycle arrest in human Jurkat cells assessed as accumulation at S phase at 250 nM after 24 hrs by flow cytometry; type: functional; procedure, shortened: as §1
Jurkat [4] = assay: Cell cycle arrest in human Jurkat cells assessed as accumulation at G1 phase at 500 nM after 24 hrs by flow cytometry; type: functional; procedure, shortened: as §1
Jurkat [5] = assay: Cell cycle arrest in human Jurkat cells assessed as accumulation at G2/M phase at 500 nM after 24 hrs by flow cytometry; type: functional; procedure, shortened: as §1
Jurkat [6] = assay: Cell cycle arrest in human Jurkat cells assessed as accumulation at S phase at 500 nM after 24 hrs by flow cytometry; type: functional; procedure, shortened: as §1
Jurkat [7] = assay: Cell cycle arrest in human Jurkat cells at mitosis at 0.5 uM after 24 hrs; type: functional
Procedure, shortened: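 Exponentially growing Jurkat cells were exposed for 24 h, then pelleted at 400g for 5 min. Hypotonic KCl (75 mM, 4 °C) was applied for 20 min, followed by methanol–acetic acid (3:1) fixation and Giemsa staining. 400 cells per treatment were scored microscopically; mitotic index is the fraction with mitotic figures. Three independent experiments, mean ± SEM.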

A549 [8] = assay: Disruption of tubulin network in human A549 cells assessed as disaggregation of microtubules at 2.5 uM […]; type: functional, cell-based
A549 [9] = assay: Disruption of tubulin network in human A549 cells assessed as disaggregation of microtubules at 5 uM […]; type: functional, cell-based
Salmonidae = assay: Binding affinity to salmon testes DNA by spectrophotometric titration method
Procedure, shortened: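 Absorption titration of salmon testes DNA into a constant drug concentration at varying [drug]/[DNA] ratios. ETN buffer (10 mM Tris, 1 mM EDTA, 10 mM NaCl), pH 7.0, 25 °C. Scatchard isotherms were fitted to the McGhee–von Hippel model for intrinsic binding constant and site size.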

[10] = molecular target: DNA topoisomerase 1 (Homo sapiens) (UniProt P11387); assay: Inhibition of human topoisomerase 1-mediated relaxation of supercoiled pBR322 DNA at 20 uM by agarose gel electrophoresis
Procedure, shortened: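 Supercoiled pBR322 was incubated with 5 units of human topoisomerase I for 30 min at 37 °C in 50 mM Tris-HCl pH 7.8, 50 mM KCl, 10 mM MgCl2, 1 mM DTT, 1 mM EDTA, with drug 0.5–200 µM. Reactions were stopped with SDS and proteinase K, run on 1% agarose at 20 V overnight, stained with ethidium bromide, and bands quantified. Ethidium-containing gels were also run.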

Jurkat [11] = assay: Effect on mitochondrial membrane potential depolarization in human Jurkat cells after 24 hrs by flow cytometry; type: functional, cell-based
Procedure, shortened: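 Jurkat cells after 24 h exposure were loaded with JC-1 (1 µM in HBSS) for 10 min at 37 °C, washed and analyzed by flow cytometry. The percentage of cells with low mitochondrial potential was recorded.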

Jurkat [12] = assay: Effect on mitochondrial dysfunction in human Jurkat cells assessed as induction of ROS production after 24 hrs by flow cytometry; type: functional, cell-based
Procedure, shortened: (§2)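 Jurkat cells after 24 h exposure were resuspended in HBSS with hydroethidine (2.5 µM, ROS) or NAO (100 nM, cardiolipin oxidation) for 30 min at 37 °C. Flow cytometry used 488 nm excitation, with emission at 585 nm (HE) or 530 nm (NAO). Mean ± SEM of three experiments.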

Jurkat [13] = assay: Effect on mitochondrial dysfunction in human Jurkat cells assessed as decrease in 10-N-nonyl-acridine-orange fluorescence intensity after 24 hrs by flow cytometry; type: functional, cell-based; procedure, shortened: as §2
Jurkat [14] = assay: Induction of apoptosis in human Jurkat cells assessed as activation of caspase 3 after 24 hrs by flow cytometry; type: functional, cell-based
Procedure, shortened: (§3)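 Jurkat cells were exposed (500 nM) for 24 h, then harvested and incubated in HBSS with cell-permeable FITC-DEVD-fmk (caspase-3) or FITC-[…]-fmk (caspase-9) for 1 h at 37 °C. After washing, cells were read by flow cytometry on FL-1. Results are fold increase over control.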

Jurkat [15] = assay: Induction of apoptosis in human Jurkat cells assessed as activation of caspase 9 after 24 hrs by flow cytometry; type: functional, cell-based; procedure, shortened: as §3
[16] = Antitumor activity against human HL60(TB) cells; type: functional, HL-60(TB)
Procedure, shortened: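 Tested by the NCI in its in vitro disease-oriented human tumor cell line screen. Each cell line gave pGI50 (−log molar concentration for 50% net growth inhibition), pTGI (−log molar concentration for total growth inhibition) and pLC50 (−log molar concentration for 50% net cell death).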

K562 = assay: Antitumor activity against human K562 cells; type: functional
Procedure, shortened: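 Run by the NCI in its in vitro disease-oriented screen of about 60 human tumour cell lines. For each line it reports pGI50 (50% net growth inhibition), pTGI (total growth inhibition) and pLC50 (50% net cell death), each as –log molar concentration. Where an effect was not reached within the tested range, the highest tested concentration was used.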

LoVo [17] = assay: Growth inhibition of human LoVo cells after 72 hrs by MTT assay; type: functional
Procedure, shortened: (§4)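 Growth inhibition by MTT after 72 h incubation. Resistant sublines: LoVoDoxo and MCF-7 MDR were kept in 0.1 µg/mL doxorubicin; CEMVbl-100 was selected against vinblastine. GI50 given as mean ± SEM of three independent experiments. Resistance index is resistant-line GI50 over parental GI50.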

LoVo [18] = assay: Resistance index, Ratio of GI50 for human doxorubicin-resistant LoVo cells to GI50 for human LoVo cells; type: functional; procedure, shortened: as §4
Jurkat [19] = assay: Cell cycle arrest in human Jurkat cells assessed as accumulation at G1 phase at 32 nM after 24 hrs by flow cytometry; type: functional; procedure, shortened: as §1
Jurkat [20] = assay: Cell cycle arrest in human Jurkat cells assessed as accumulation at S phase at 32 nM after 24 hrs by flow cytometry; type: functional; procedure, shortened: as §1

DNA topoisomerase 1 (Homo sapiens), sequence (P11387 whole entry): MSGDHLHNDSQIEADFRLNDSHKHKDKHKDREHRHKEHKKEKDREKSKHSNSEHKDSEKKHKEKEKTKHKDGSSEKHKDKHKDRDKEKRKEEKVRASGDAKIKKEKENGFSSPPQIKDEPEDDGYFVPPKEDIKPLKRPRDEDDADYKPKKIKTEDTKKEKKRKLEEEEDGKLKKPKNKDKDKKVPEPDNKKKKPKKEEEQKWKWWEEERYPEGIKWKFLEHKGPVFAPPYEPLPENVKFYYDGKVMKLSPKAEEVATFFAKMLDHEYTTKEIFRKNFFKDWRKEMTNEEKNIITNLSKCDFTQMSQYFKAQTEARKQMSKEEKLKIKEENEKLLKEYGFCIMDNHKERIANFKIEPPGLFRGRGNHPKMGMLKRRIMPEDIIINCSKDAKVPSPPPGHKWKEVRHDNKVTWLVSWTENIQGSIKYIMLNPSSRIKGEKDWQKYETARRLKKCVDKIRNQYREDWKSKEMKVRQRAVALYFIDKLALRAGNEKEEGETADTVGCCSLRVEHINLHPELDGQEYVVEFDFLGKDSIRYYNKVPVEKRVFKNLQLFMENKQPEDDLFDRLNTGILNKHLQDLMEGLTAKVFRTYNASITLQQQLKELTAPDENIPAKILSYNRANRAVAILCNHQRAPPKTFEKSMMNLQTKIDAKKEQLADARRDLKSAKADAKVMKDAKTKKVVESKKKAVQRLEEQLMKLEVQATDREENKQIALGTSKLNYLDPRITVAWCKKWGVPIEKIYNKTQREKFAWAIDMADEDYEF

## COc1ccc2c(c1)[nH]c(=O)c1c3ccccc3cn21
Jurkat [1]
  Activity: 43.1%
Jurkat [2]
  Activity: 38.6%
Jurkat [3]
  Activity: 44.2%
Jurkat [4]
  Activity: 0.1%
Jurkat [5]
  Activity: 50.9%
Jurkat [6]
  Activity: 49.1%
Jurkat [7]
  Activity: 50%
A549 [8]
  Activity: Active
A549 [9]
  Activity: Active
Salmonidae
  K: 2.7 10^5/M
[10]
  Activity: Active
Jurkat [11]
  Activity: Dose-dependent effect
Jurkat [12]
  Activity: Active
Jurkat [13]
  Activity: Active
Jurkat [14]
  Activity: Active
Jurkat [15]
  Activity: Active
[16]; HL-60
  GI50: 11.5 nM
[16]; HL-60, read-out: Log LC50 (the source's name) (converted)
  CC50: 3550 nM
[16]; HL-60, read-out: pTGI (converted)
  TGI: 60.3 nM
K562
  GI50: 8.91 nM
K562; read-out: Log LC50 (the source's name) (converted)
  CC50: 5130 nM
K562; read-out: pTGI (converted)
  TGI: 1020 nM
LoVo [17]
  GI50: 130 nM
LoVo [18]
  RatioGI50: 1
Jurkat [19]
  Activity: 27.1%
Jurkat [20]
  Activity: 44.1%
